Assay results taken from article PMC2570394 (Diabetes, 2008).
Where two headings read alike, the source gives them in different places.

Tests used:
[1] = tested on: isolated soleus muscle of ob/ob mice; conditions: cited from earlier work
DIO rats [2] = assay: Plasma measurements after central or global CB1 blockade in DIO rats; type: in vivo; conditions: Central CB1 blockade, icv 5 μg/rat per day, 6 days, mean ± SE
Summary of the method: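 Diet-induced obese rats (45% high-fat diet, 8 weeks) got test compound 5 μg/rat per day icv for 6 days, alongside vehicle and pair-fed controls. Plasma glucose was measured by the glucose oxidase method, and nonesterified fatty acids by commercial kit. Corticosterone and insulin were measured by double-antibody radioimmunoassay. Means ± SE.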

DIO rats [3] = type: in vivo, rat; conditions: 6 days
DIO rats [4] = type: in vivo, rat
Summary of the method: (§1)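 Lean or diet-induced obese rats received 6-day treatment with vehicle and pair-fed controls. Epididymal WAT and liver were freeze-clamped and kept at −80°C. Real-time qPCR used SYBR Green, ~70 ng template cDNA and primers at 0.5 μmol/l final. Relative levels came from a standard curve and were normalised to ribosomal protein S29 in WAT and cyclophilin A in liver. n=5–7, means ± SE.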

DIO rats [5] = assay: Triglyceride content in epididymal WAT and plasma of DIO rats; type: in vivo, rat; conditions: 6 days
Summary of the method: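 Diet-induced obese rats received test compound for 6 days, either 5 μg/day icv by minipump or 10 mg/kg per day i.p., alongside vehicle and pair-fed groups. Lipids were extracted from epididymal WAT. After the organic solvent was evaporated, triglyceride was measured enzymatically in duplicate. Plasma triglyceride was measured by commercial kit. n=5–7, means ± SE.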

DIO rats [6] = type: in vivo, rat; conditions: 6 days; remark: listed apart in the source
Summary of the method: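 Male Sprague-Dawley rats were fed a 45% high-fat diet for 8 weeks, then given vehicle or test compound for 6 days, with a vehicle pair-fed group. They were fasted overnight and anaesthetised with pentobarbital 50 mg/kg i.p. Clamps were run basal and insulin-stimulated (200 mU/ml) with D-[U-14C]glucose infusion (5 μCi/ml). A 2-deoxy-D-[1-3H]glucose bolus (30 μCi/rat) followed, and tissue 2-DG-6-P gave a utilisation index in ng/min/mg. n=5–7.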

[7] = tested on: diet-induced obese (DIO) mice; conditions: cited from earlier work
normal rats [8] = assay: Quantitative RT-PCR of lipid metabolism enzymes in WAT and liver of lean rats; type: in vivo, rat; conditions: 6 days
Summary of the method: as §1

Zucker rats = conditions: cited from earlier work
normal rats [9] = assay: Food intake and body weight during 6-day CB1 antagonist infusion in lean rats; type: in vivo, rat; conditions: 6 days; for body weight / food intake: lean rats
Summary of the method: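 Rats on standard chow received test compound for 6 days, either 3 or 5 μg/rat per day icv or 5 μg/rat per day s.c. Both routes used osmotic minipumps. Vehicle was isotonic saline with 0.3% Tween 80. Icv cannula placement was checked by drinking response to icv angiotensin II (5 ng/μl). Vehicle pair-fed rats got the treated group's daily intake before dark onset. Food intake and body weight were recorded daily. n=5–7, means ± SE.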

[10] = type: in vivo, mice (C57BL/6J; conditions: male, C57BL/6J, mouse, ip, 10 mg/kg
obese Zucker rats = conditions: 30 mg/kg, 8 weeks; cited from earlier work
rat = conditions: acute intracerebroventricular injection, 3 μg/rat per day; cited from earlier work
CB1 receptor = conditions: by reducing food intake and increasing energy expenditure and fat oxidation; cited from earlier work
[11] = intracerebroventricular 5 μg/rat per day
[12] = ip 10 mg/kg, 6 days, independent of hypophagia
[13] = normal rats, icv 5 μg/day, similar in vehicle pair-fed group
[14] = intracerebroventricular 3 μg/rat per day
[15] = peripheral 5 μg/rat per day via subcutaneous minipumps

SMILES: Cc1c(C(=O)NN2CCCCC2)nn(-c2ccc(Cl)cc2Cl)c1-c1ccc(Cl)cc1 [SR141716, Rimonabant]
- glucose uptake [1]: increases
- Corticosterone (plasma) (DIO rats [2]): 59.77 ± 7.26 ng/mL
- Glucose (plasma) (DIO rats [2]): 3.78 ± 0.12 mmol/L
- Insulin (plasma) (DIO rats [2]): 0.58 ± 0.12 ng/mL
- Nonesterified fatty acids (plasma) (DIO rats [2]): 0.66 ± 0.13 mmol/L
- decrease in food intake (DIO rats [3]; [11]): 31%
- body weight (DIO rats [3]; intracerebroventricular 5 μg/rat per day, mimicked by pair feeding): loss of body weight
- decrease in food consumption (DIO rats [3]; intraperitoneal 10 mg/kg per day, P < 0.01): 40%
- expression of hormone-sensitive lipase and adipose triglyceride lipase (DIO rats [4]; WAT, drug treatment (data not shown)): not modified
- WAT CPT-1 expression (DIO rats [4]; icv 5 μg/day, 6 days): trend toward an increase
- WAT SCD-1 expression (DIO rats [4]; icv 5 μg/day, 6 days, also present in pair-fed group): decrease
- liver SCD-1 expression (DIO rats [4]; icv 5 μg/day, 6 days, similar decrease in vehicle pair-fed animals): decreased
- liver gene expression of lipid metabolism enzymes (DIO rats [4]; ip 10 mg/kg, 6 days): No modification
- liver expression of glucose-6-phosphatase (DIO rats [4]; ip 10 mg/kg, 6 days, also in vehicle pair-fed group): marked decrease
- WAT CPT-1 expression (DIO rats [4]; [12]): increase
- WAT SCD-1 expression (DIO rats [4]; [12]): decrease
- triglyceride levels in WAT (DIO rats [5]; icv 5 μg/day): did not modify
- triglyceride levels in plasma (DIO rats [5]; icv 5 μg/day): did not modify
- WAT triglyceride content (DIO rats [5]; ip 10 mg/kg, not observed in vehicle pair-fed group): decreased
- overall insulin sensitivity (DIO rats [6]; icv 5 μg/day): failed to elicit any change
- glucose infusion rate (GIR) (DIO rats [6]; icv 5 μg/day, vs vehicle): identical
- glucose uptake in skeletal muscle and WAT (DIO rats [6]; icv 5 μg/day, vs vehicle): identical
- hepatic glucose production (HGP) (DIO rats [6]; icv 5 μg/day, vs vehicle): identical
- overall insulin sensitivity (DIO rats [6]; ip 10 mg/kg): enhanced
- hepatic glucose production (HGP) (DIO rats [6]; ip 10 mg/kg, comparable in vehicle pair-fed rats): suppressed
- glucose utilization by adipose tissue (DIO rats [6]; ip 10 mg/kg, food-independent effect): increased
- glucose infusion rate (GIR) (DIO rats [6]; ip 10 mg/kg, similar increase in vehicle pair-fed group): higher
- body weight [7]: maintained reduction
- food intake [7]: transient suppression
- WAT mRNA expression of lipid metabolism enzymes (normal rats [8]; lean rats, 5 μg/rat per day given peripherally): no change
- liver gene expression of key enzymes regulating triglyceride metabolism (normal rats [8]; lean rats, icv 5 μg/day): No significant difference
- WAT expression of CPT-1 (normal rats [8]; [13]): increased
- WAT expression of genes promoting lipogenesis and triglyceride storage (FAS, SCD-1, ACCα, LPL) (normal rats [8]; [13]): markedly reduced
- body weight (Zucker rats): maintained reduction
- food intake (Zucker rats): transient suppression
- body weight (normal rats [9]; [14]): no effect
- food intake (normal rats [9]; [14]): no effect
- body weight (normal rats [9]; [11]): loss of body weight
- body weight (normal rats [9]; [15]): unable to detect changes
- food intake (normal rats [9]; [15]): unable to detect changes
- decrease in food intake (normal rats [9]; normal rats, intracerebroventricular 5 μg/rat per day): 17%
- Cmax ([10]; brain): 1010 ± 384 ng/g
- concentration at 25.1 h ([10]; brain): 186 ± 37.5 ng/g
- half-life ([10]; brain): 566 min
- Cmax ([10]; serum): 258 ± 58.9 ng/mL
- concentration at 25.1 h ([10]; serum): 20.5 ± 9.25 ng/mL
- half-life ([10]; serum): 380 min
- hepatic lipid metabolism (obese Zucker rats): food intake–independent effect
- food intake (rat): decreases

SMILES: C[C@H](NC(=O)C(C)(C)Oc1ccc(C(F)(F)F)cn1)[C@@H](Cc1ccc(Cl)cc1)c1cccc(C#N)c1 [taranabant]
- body weight (CB1 receptor): weight loss
